Screening data deposited in PubChem by Johns Hopkins Ion Channel Center.
Rows were chosen to be rich in hits. Some 3.7% of all compounds tested hit in one or more screens of this group.
hERG protect: hERG rescue from dofetilide block, primary screen, cell-based, CHO-hERG, FluxOR thallium flux, dofetilide IC70; dofetilide IC70 present; activation (rescue from dofetilide block), less the hit threshold, % at 10 µM; actives 0.51% (n = 310,000); AID 1511, 2009;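 active = activation above the mean of controls blocked by dofetilide plus 5 SD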;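 note: thallium influx through hERG after potassium depolarization seen as dye fluorescence rise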
KCNK3 block: human KCNK3 channel inhibitors, primary screen, CHO cells, FluxOR thallium flux, B-score; actives 0.84% (n = 340,000); B-score at 10 µM; AID 602410, 2012; FluxOR fluorescence; active compounds read low;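 active = B-score under library mean minus 4 SD, starting fluorescence ratio at most library mean plus 5 SD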;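 note: more negative B-score means stronger inhibition of thallium flux through KCNK3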
KCNQ1 act: potentiators or activators of KCNQ1 channel, primary screen, cell-based, thallium flux, high-throughput; CHO-K1 KCNQ1, thallium flux FluxOR fluorescence; active compounds read high; B-score at 10 µM; actives 0.35% (n = 310,000);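 active = fluorescence ratio B-score, a plate-corrected score, at least three library SD, with initial intensity B-score within 5 SD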
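Assay system: CHO-K1 cells stably expressing KCNQ1. Medium: assay buffer for compound exposure, DMSO matched across wells. Timing: 37 °C overnight plating, 90-min dark dye load, 20-min compound pretreatment. Signal: kinetic FluxOR fluorescence, 10 s baseline plus 110 s post-stimulus.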
KCNK9 block: KCNK9 potassium channel inhibitors, primary screen, HEK293 cells, thallium flux. Potassium channel subfamily K member 9 (Homo sapiens), Q9NPC2. FluxOR thallium flux fluorescence; active compounds read low. B-score at 10 µM. actives 1.2% (n = 310,000);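 active = ratio B-score over 3 SD below the library mean, with starting fluorescence within 5 SD of its mean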;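 note: negative B-score means less thallium flux so channel inhibition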
KCNQ1 block: inhibitors of human KCNQ1 channel, primary screen, cell-based, thallium flux, high-throughput. Potassium voltage-gated channel subfamily KQT member 1 (Homo sapiens), P51787. CHO-K1 KCNQ1, FluxOR thallium flux fluorescence; active compounds read high. B-score at 10 µM. actives 1.3% (n = 310,000);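 active = compounds whose thallium flux B-score, printed positive for inhibition, exceeds three library SD while starting fluorescence stays within three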;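 note: channel opened by potassium depolarization with thallium stimulus after 20 min compound exposure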
Kir21 inh: inhibitors of mouse Kir2.1 inward-rectifier potassium channel; HEK293-Kir2.1, FluxOR thallium flux fluorescence; active compounds read low; B-score at 10 µM; actives 0.85% (n = 310,000);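 active = fluorescence ratio B-score at or below minus 3 SD of library scores, with starting-brightness B-score within 2 SD, cut at about -4.2 in these data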;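 note: channel flux triggered by added potassium and thallium sulfate stimulus; B-score of peak minus minimum fluorescence over baseline after thallium stimulus; more negative B-score means stronger Kir2.1 block with less thallium influx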
KCNQ1 inh valid: KCNQ1 potassium channel inhibitors, confirmation, cell-based, Tl flux, duplicate. shares compounds with KCNQ1 block. KCNQ1 cell line, FluxOR thallium flux fluorescence. inhibition, % at 10 µM. actives 93% (n = 1,600);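 active = primary screen active, with duplicate mean exceeding buffer control mean plus 3 SD of buffer wells, cut at about 28% in these data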
CHO KCNQ1 ctr: thallium flux effects in parental CHO cells, counter-screen for KCNQ1 inhibitor project, cell-based, Tl flux; shares compounds with KCNQ1 block; parental CHO-K1, FluxOR thallium flux fluorescence ratio; active compounds read low; zero means no signal rise above baseline; fluorescence ratio (Tl flux) at 10 µM; actives 21% (n = 1,600);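 active = mean of duplicate thallium-flux fluorescence ratios in parental host cells more than 5 SD below the buffer control mean, cut at about 0.38 in these data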;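 note: ratio is peak minus minimum fluorescence divided by baseline fluorescence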
KCNQ1 APC inh: KCNQ1 channel inhibitors, confirmation, orthogonal assay, cell-based, automated electrophysiology; actives 20% (n = 490); KCNQ1-CHO cells, automated patch clamp current; AID 624120, 2012; shares compounds with KCNQ1 block; calls only at 10 µM;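 active = KCNQ1 current drop exceeding 3 SD of negative control wells, seen in both duplicate runs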;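 note: steady state current during a 2 s step from -80 to +40 mV; negative values mean current inhibition and positive values mean potentiation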
KCNQ2 spec: KCNQ2 channel inhibition, selectivity assay for KCNQ1 inhibitor project, cell-based | actives 71% (n = 1,600) | shares compounds with KCNQ1 block | inhibition, % at 10 µM | AID 651746, 2012 | KCNQ2 cells, FluxOR thallium flux fluorescence;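 active = mean percent inhibition of the KCNQ2 thallium signal more than 5 SD above the buffer-only control wells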;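 note: KCNQ2 expressed in CHO cells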
Target sequence (O88943 whole entry, looked up): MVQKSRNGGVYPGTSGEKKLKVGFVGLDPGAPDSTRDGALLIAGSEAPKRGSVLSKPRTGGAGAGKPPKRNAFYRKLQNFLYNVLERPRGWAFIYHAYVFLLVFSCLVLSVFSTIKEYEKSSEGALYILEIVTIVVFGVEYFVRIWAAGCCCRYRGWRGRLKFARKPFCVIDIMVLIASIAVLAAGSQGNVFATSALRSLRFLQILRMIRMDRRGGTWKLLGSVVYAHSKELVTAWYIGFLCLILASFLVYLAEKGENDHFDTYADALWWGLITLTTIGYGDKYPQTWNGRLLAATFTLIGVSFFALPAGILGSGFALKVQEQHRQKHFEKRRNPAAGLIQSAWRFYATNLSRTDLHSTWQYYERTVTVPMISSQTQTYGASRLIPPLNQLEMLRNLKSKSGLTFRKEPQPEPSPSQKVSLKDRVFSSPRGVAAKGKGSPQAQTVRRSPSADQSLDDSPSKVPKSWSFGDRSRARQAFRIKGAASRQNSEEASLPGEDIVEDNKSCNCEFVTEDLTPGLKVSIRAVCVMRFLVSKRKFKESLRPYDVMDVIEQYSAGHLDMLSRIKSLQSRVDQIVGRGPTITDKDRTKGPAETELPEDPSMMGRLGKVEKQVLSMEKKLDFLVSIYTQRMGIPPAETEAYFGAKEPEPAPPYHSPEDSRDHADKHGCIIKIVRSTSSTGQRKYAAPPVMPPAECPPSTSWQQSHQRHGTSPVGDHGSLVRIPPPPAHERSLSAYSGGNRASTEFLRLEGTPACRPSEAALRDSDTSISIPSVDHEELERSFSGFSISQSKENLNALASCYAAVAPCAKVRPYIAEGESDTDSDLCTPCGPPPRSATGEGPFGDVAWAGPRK
KCNQ1-KCNE1 inh: KCNQ1/KCNE1 channel inhibition, selectivity assay for KCNQ1 inhibitor project, CHO-K1 cells, thallium flux, FluxOR; shares compounds with KCNQ1 block; FluxOR thallium flux fluorescence; inhibition, % at 10 µM; actives 77% (n = 1,600);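 active = mean percent inhibition of duplicate wells above the buffer-only control mean plus 3 SD of those controls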
Each line names hits and unclear results; the compound was inactive in the other large screens (follow-up assays come after a bar, where shown).

COc1cc[n+]([O-])cc1[N+](=O)[O-]	none (no result: hERG protect, KCNQ1 act, KCNK9 block, KCNQ1 block, Kir21 inh)
CCOC(=O)[C@H]1[C@H]2COc3ccc(Cl)cc3[C@@H]2N2C(=O)CN(Cc3ccc(Cl)cc3)C(=O)[C@@]12C	none (no result: hERG protect, KCNQ1 act, KCNK9 block, KCNQ1 block, Kir21 inh)
O=C(Nc1ccc(NC(=S)NC(=O)c2ccccc2F)cc1)c1cccs1	KCNQ1 block 6 | KCNQ1 inh valid 94 | CHO KCNQ1 ctr inactive | KCNQ1 APC inh active | KCNQ2 spec 63% | KCNQ1-KCNE1 inh 132%
N#Cc1c(Cl)nsc1NC(=O)c1ccccc1	KCNQ1 block 6 | KCNQ1 inh valid inactive | CHO KCNQ1 ctr inactive | KCNQ2 spec inactive | KCNQ1-KCNE1 inh inactive
CCC1(CC)Cc2ccccc2-c2nc(-c3ccccc3)oc(=O)c21	KCNQ1 block 7 | KCNQ1 inh valid 60 | CHO KCNQ1 ctr inactive | KCNQ2 spec 103% | KCNQ1-KCNE1 inh 91%
CC(C)(C)c1ccc(OCCC(=O)Nc2cccc(S(=O)(=O)N3CCCC3)c2)cc1	KCNQ1 block 8 | KCNQ1 inh valid 34 | CHO KCNQ1 ctr inactive | KCNQ2 spec 84% | KCNQ1-KCNE1 inh 66%
CCN(CC)C(=O)c1ccc(COc2ccc(Cl)c(C)c2)o1	KCNQ1 block 11 | KCNQ1 inh valid 114.5 | CHO KCNQ1 ctr inactive | KCNQ1 APC inh inactive | KCNQ2 spec 129.7% | KCNQ1-KCNE1 inh 109.0%
CC1CCN(CCCOc2ccc(Cl)cc2Br)CC1	KCNQ1 block 6, Kir21 inh -4.5 | KCNQ1 inh valid 42 | CHO KCNQ1 ctr inactive | KCNQ2 spec inactive | KCNQ1-KCNE1 inh inactive
Cc1cc(C)n2nc(CNS(=O)(=O)c3ccc(F)c(C)c3)nc2n1	none
COc1ccc(OCC(=O)Nc2nccs2)cc1	KCNQ1 block 7 | KCNQ1 inh valid inactive | CHO KCNQ1 ctr inactive | KCNQ2 spec inactive | KCNQ1-KCNE1 inh inactive
CN1CCN(C2=Cc3ccc(Cl)cc3Sc3ccc(F)cc32)CC1	KCNQ1 block 6 | KCNQ1 inh valid 173 | CHO KCNQ1 ctr inactive | KCNQ1 APC inh inactive | KCNQ2 spec 116% | KCNQ1-KCNE1 inh 188%
CCCCSc1nc(C)c(CC(=O)O)c(=O)[nH]1	KCNQ1 block 10 | KCNQ1 inh valid 62 | CHO KCNQ1 ctr inactive | KCNQ2 spec inactive | KCNQ1-KCNE1 inh 47%
CC12CC3(C)CC(C)(C1)CC(C(=O)NC(=S)N1CCOCC1)(C2)C3	KCNQ1 block 8 | KCNQ1 inh valid 53 | CHO KCNQ1 ctr inactive | KCNQ2 spec inactive | KCNQ1-KCNE1 inh 44%
OCCN=C1CCCc2c1[nH]c1ccc(Br)cc21	none
CC[n+]1c(/C=C/c2ccc(OC)c(OC)c2)ccc2ccccc21	none
CC(=O)c1c(N2CCOCC2)nc2ccc(Br)cc2c1-c1ccccc1	KCNQ1 block 10 | KCNQ1 inh valid 100 | CHO KCNQ1 ctr inactive | KCNQ1 APC inh inactive | KCNQ2 spec 119% | KCNQ1-KCNE1 inh 101%
COc1ccc(Br)cc1CNc1ccc(N2CCOCC2)cc1	none
N#Cc1ccccc1Sc1ccccc1C(=O)Nc1ccc2ccccc2c1	none
CCOc1ccc2nc(NC3=NC(C)(C)C=C(C)N3)nc(C)c2c1	KCNQ1 block 10 | KCNQ1 inh valid 87.5 | CHO KCNQ1 ctr inactive | KCNQ2 spec inactive | KCNQ1-KCNE1 inh 91.5%
CC(C)(C)c1cc(N)n2nc(C(C)(C)C)cc2n1	KCNQ1 block 11 | KCNQ1 inh valid 96 | CHO KCNQ1 ctr inactive | KCNQ1 APC inh active | KCNQ2 spec inactive | KCNQ1-KCNE1 inh 122%
COc1cc(O)c(C=Nc2ccccc2NS(=O)(=O)c2ccc(C)cc2)c(OC)c1	none (no result: hERG protect, KCNQ1 act, KCNK9 block, KCNQ1 block, Kir21 inh)
O=C(CCC(=O)N1CCCC1)N1CCCC1	none
Cc1ccc(S(=O)(=O)N2CCCCC2)cc1NS(=O)(=O)c1ccc(Cl)c(C(=O)O)c1	none (no result: hERG protect, KCNQ1 act, KCNK9 block, KCNQ1 block, Kir21 inh)
COc1cc2cc(C(c3nnnn3C3CCCC3)N3CCc4ccccc43)c(=O)[nH]c2cc1OC (stereo not given)	none
CCCn1c(N)c(N(CCOC)C(=O)CSc2cc(C)c3ccccc3n2)c(=O)[nH]c1=O	none (no result: hERG protect, KCNQ1 act, KCNK9 block, KCNQ1 block, Kir21 inh)
O=C(CN(C(=O)CNC(=O)c1cccs1)c1ccccc1)NC1CCCCC1	none
COc1ccc(OC)c(S(=O)(=O)NCc2cn3c(C)csc3n2)c1	none
CC(C)(C)CC(=O)NCCc1csc(-c2ccccc2)n1	none
Cc1sc(NC(=O)c2sc3nc4c(C)cccc4cc3c2N)c(C#N)c1C	KCNQ1 block 9 | KCNQ1 inh valid 54.0 | CHO KCNQ1 ctr inactive | KCNQ2 spec inactive | KCNQ1-KCNE1 inh 87.0%
CS(=O)(=O)c1ccc(C(=O)N2CCN(S(=O)(=O)c3ccc(C4CCCCC4)cc3)CC2)cc1	none (no result: hERG protect, KCNQ1 act, KCNK9 block, KCNQ1 block, Kir21 inh)
CN(CC1COc2ccccc2O1)C(=O)c1cccc(S(=O)(=O)N2CCCC2)c1 (stereo not given)	none (no result: hERG protect, KCNQ1 act, KCNK9 block, KCNQ1 block, Kir21 inh)
O=C(COC(=O)Cn1nnc2ccccc21)NC1CCCC1	none
O=C(CSCc1ccc(Cl)cc1)NN=C1CCCCCC1	none
CCC(=O)N1CCc2cc(S(=O)(=O)N3CCN(c4ccccc4Cl)CC3)ccc21	none
O=C(Nc1ccccc1C(=O)N1CCCCC1)c1ccccc1C(F)(F)F	none
